The list is not random: actives were taken first. Their share in the collection is about 1.8%.
mABHD4 FP: ABHD4 (mouse) inhibition, primary FP screen; Q8VD66; purified mABHD4, FP-Rh probe fluorescence polarization; inhibition, % at 8.92 µM; actives 0.54% (n = 370,000);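 active = inhibition exceeding the mean over every tested compound plus 3 SD, cut at about 30% in these data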;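 also: 0% = plate median of compound wells and 100% = S159A mutant with DMSO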
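Material: mouse ABHD4 enzyme, wild type; Benchmarks: S159A mutant high control, sample median low control; Buffer or medium: HEPES pH 7.0, NaCl, Pluronic buffer; Signal: fluorescence polarization; Read-out: percent inhibition of probe binding, normalized to plate controls; Timing: pre-incubation 45 min, probe exposure 60 min, at 25 °C; Dosing: 8.92 µM, single dose.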
DDE Tn6 FP inh: DD(E)-Tn6 binding inhibition, primary FP screen; P02675; Fibrin DD(E) TRITC-Tn6 fluorescence polarization displacement; inhibition, % at 8.3 µM; actives 0.21% (n = 370,000); AID 720509;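 active = inhibition above a per-campaign cutoff: mean of compounds within control limits plus 3 SD, cut at about 15% in these data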;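 also: 0% = median of all compound wells on the plate and 100% = blocking peptide control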
Target sequence (P02675 whole entry, looked up): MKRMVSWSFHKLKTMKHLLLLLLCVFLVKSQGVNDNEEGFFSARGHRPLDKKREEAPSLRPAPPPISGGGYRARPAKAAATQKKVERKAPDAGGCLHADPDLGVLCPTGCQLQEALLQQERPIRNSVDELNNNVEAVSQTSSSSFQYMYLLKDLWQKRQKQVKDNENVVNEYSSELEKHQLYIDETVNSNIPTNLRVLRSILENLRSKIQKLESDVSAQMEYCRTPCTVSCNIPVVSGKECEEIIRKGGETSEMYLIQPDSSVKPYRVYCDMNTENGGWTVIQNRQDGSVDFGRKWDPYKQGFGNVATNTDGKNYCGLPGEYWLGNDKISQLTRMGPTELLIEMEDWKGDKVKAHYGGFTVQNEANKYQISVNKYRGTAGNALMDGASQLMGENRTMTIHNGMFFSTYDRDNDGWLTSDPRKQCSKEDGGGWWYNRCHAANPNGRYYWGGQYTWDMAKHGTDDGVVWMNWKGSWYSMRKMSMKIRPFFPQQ
HTRA1 inh: blocks human HTRA1 serine peptidase; Q92743; recombinant HTRA1, FP-rhodamine activity-based probe, fluorescence polarization; inhibition, % at 5.96 µM; actives 0.5% (n = 340,000); AID 504803; in the data active = inhibition above about 36%;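 also: 0% = enzyme with DMSO and 100% = wells lacking enzyme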
TCR CD3 inh: blocks the human TCR-CD3 interaction. TAMRA-labeled TCR probe fluorescence, biochemical. inhibition, % at 9.4 µM. actives 0.37% (n = 360,000); in the data active = inhibition above about 19%;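 also: recombinant mutant TCR 2C K166C tagged with TAMRA read by polarization; 0% = receptor in buffer alone and 100% = receptor with positive control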
SIAE inh: blocks human sialic acid acetylesterase; Q9HAT2; SIAE FP-Rh probe binding, fluorescence polarization; inhibition, % at 9.66 µM; actives 0.69% (n = 370,000);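 active = inhibition above a cutoff: mean of compounds within the control limits plus 3 SD of those, cut at about 17% in these data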;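 also: 0% = plate median of compound wells and 100% = probe without SIAE protein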
Tn7 DDE FP: disrupts Tn7 cyclic peptide binding to fibrin D-Dimer-E complex. P02675. FP displacement of FITC-Tn7 peptide from fibrin DD(E); 0% = median of compound wells per plate. inhibition, % at 8.3 µM. actives 0.13% (n = 370,000);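 active = inhibition above the mean of compounds falling within the control limits plus 3 SD of them, cut at about 14% in these data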;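 also: 0% = plate median of compound wells and 100% = 10 µM Aha-Tn7 peptide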
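Assay system: Human fibrin DD(E) protein | Medium: Tris buffer with calcium and detergent, pH 7.8 | Reagent: 0.1 µM fluorescent Tn7 | Compound dosing: Single point at 8.3 µM | Times: 10 min preincubation, 3 h with tracer, room temperature | Detection: Fluorescence polarization of the labelled Tn7 tracer | Controls: Aha-Tn7 high control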
mABHD4 conf: ABHD4 (mouse) inhibition, FP confirmation. shares compounds with mABHD4 FP. purified mABHD4, FP-Rh probe fluorescence polarization. inhibition, % at 8.92 µM. actives 55% (n = 1,800). AID 720658;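 active = mean inhibition across replicates above the hit cutoff set in the primary screen, cut at about 30% in these data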;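 also: 0% = wild-type ABHD4 with DMSO and 100% = catalytically dead S159A mutant with DMSO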
The depositor's hits bear a star; x = not tested or not shown.

SMILES	mABHD4 FP	DDE Tn6 FP inh	HTRA1 inh	TCR CD3 inh	SIAE inh	Tn7 DDE FP	mABHD4 conf
CS(=O)(=O)N1c2ccccc2C[C@H]1Cc1cc2ccccc2o1	-2.0	-1.0	x	x	-1.6	-6.2	x
C=CCN1[C@@H](Cc2ccccc2)COc2cccc(F)c2S1(=O)=O	-10.3	0.2	x	x	3.2	-4.1	x
CN1c2ccccc2Sc2cc(N)ccc21	36.9*	-0.7	23.3	0.6	9.0	12.4	62.8*
Cc1cc([N+](=O)[O-])ccc1N=Nc1c(N)[nH]n(-c2ccccc2)c1=O	29.9*	0.2	3.2	8.3	9.0	5.0	40.8*
Cc1ccc(S(=O)(=O)NNC(=O)C(=O)NNc2ccccn2)cc1	42.2*	11.1	4.5	-3.0	-3.2	0.4	34.6*
CCCCC1O[C@@H](C)[C@@H]2CN3CCc4c([nH]c5ccccc45)[C@@H]3C[C@@H]2N1C (stereo partly drawn)	2.0	-1.1	x	-0.2	9.0	-2.7	x
CC(C)[C@@H]1NC(=O)[C@H]2C[C@@]3(c4ccccc4)c4ccccc4N[C@H]3N2C1=O	-0.8	0.3	x	x	3.8	-0.2	x
CN(C)CCNc1ncnc2c1ncn2[C@H]1CN(Cc2ccc3c(c2)OCO3)C[C@@H](CO)O1	33.7*	1.5	x	3.8	-4.3	0.0	15.0
O=c1cc(CSc2ccc(Cl)cc2)[nH]c2[nH]n(-c3ccccc3)c(=O)c12	46.9*	-2.3	20.4	9.7	13.8	3.4	26.2
CC(C)[C@@H]1CC[C@@H](C)C[C@H]1OC[B-](F)(F)F	42.5*	-4.2	x	-6.0	7.9	-0.5	47.4*
COc1ccccc1N1C(=O)C2C(c3ccc(F)cc3)NN(C(=O)c3ccc(C)cc3)C2C1=O (stereo not drawn)	33.7*	-1.9	0.7	-4.1	0.6	-6.2	24.1
Cn1cc(CN2CCC(C(O)c3cccs3)CC2)c(-c2ccccc2F)n1 (stereo not drawn)	48.2*	-6.2	4.7	-9.2	2.0	4.7	1.6
COc1cc(-n2c(C)nc3cc(C(=O)N4CCCCC4)ccc32)cc(OC)c1OC	-12.7	3.0	x	x	-16.2	0.9	x
COCCN(CC1CCCN(C2Cc3ccccc3C2)C1)C(=O)c1cccc(C)c1 (stereo not drawn)	-4.1	6.2	6.8	3.6	-1.6	3.5	x
O=C(CN1CCCC1)NC(c1ccccc1)c1ccccc1	11.9	-4.8	-6.0	6.6	15.9	-2.8	x
Cc1ccc(NC(=O)OCCCN2C(=O)CCC23CCC(C)CC3)cc1C (stereo not drawn)	-2.2	4.0	x	x	-5.9	4.6	x
CCc1ccc(Nc2ccc(C(=O)O)cc2[N+](=O)[O-])cc1	55.3*	-0.4	0.1	6.7	1.9	-13.2	68.9*
Cc1ccccc1NC(=O)Cc1nc(COC(=O)CCc2ccccc2)cs1	52.6*	5.2	-6.2	4.0	-3.1	-4.4	48.2*
COc1ccc(-c2ccc3c(n2)CCCN3S(=O)(=O)c2cccs2)cc1	-9.7	0.6	x	6.1	-5.3	-7.6	x
O=S1(=O)c2c(cccc2N2CCSCC2)Oc2ccccc2CN1Cc1cn(Cc2cccc(C(F)(F)F)c2)nn1	2.4	-9.5	x	x	-8.3	-1.3	x
O=C(C1COc2ccccc2O1)N1CCN(c2ccc(C(F)(F)F)cn2)CC1 (stereo not drawn)	-6.3	2.3	-2.8	-4.8	x	-3.3	x
O=C(N1CCc2ccccc2C1)n1cc(C(O)(c2ccccc2)c2ccccc2)nn1	85.9*	-2.7	x	x	-10.4	5.2	69.0*
CN(N=Cc1ccccc1O)C(=O)c1ccccc1N	1.0	11.2	x	-6.6	11.2	-5.3	x
CCCCNS(=O)(=O)CC1NCc2ccc(C)cc21 (stereo not drawn)	0.4	7.2	x	x	-1.3	-3.0	x
COc1ccc(N2C(=O)c3n[nH]c(C(C)C)c3C2c2ccc(C)cc2)cc1 (stereo not drawn)	-7.8	9.6	x	-4.2	-7.2	7.4	x

Bioassay records from PubChem BioAssay.
